Active and inactive are the calls of the source. The rule behind the calls is not given here.
Key:
Thymidylate kinase = target: T1, Thymidylate kinase (Mycobacterium tuberculosis, UniProt P9WKE1); assay: Inhibition of Mycobacterium tuberculosis thymidine monophosphate kinase
T1 sequence (P9WKE1 whole entry): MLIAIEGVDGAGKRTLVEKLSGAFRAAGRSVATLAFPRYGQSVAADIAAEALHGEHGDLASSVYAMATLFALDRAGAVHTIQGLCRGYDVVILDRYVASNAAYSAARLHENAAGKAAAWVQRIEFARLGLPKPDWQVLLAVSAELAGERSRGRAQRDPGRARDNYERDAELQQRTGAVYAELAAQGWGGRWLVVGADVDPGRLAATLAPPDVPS

[1] = test system: Mycobacterium vanbaalenii; assay: Growth inhibition of Mycobacterium vanbaalenii at 50 uM up to 24 hrs; format: functional; conditions: Mycolicibacterium vanbaalenii
In short: (§1)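 Mycobacteria grown overnight or 2 days at 37 C, 300 rpm in 3.7% brain heart infusion broth; M. smegmatis diluted 8x before seeding. Diluted culture incubated with compound (M. vanbaalenii 50 uM, M. smegmatis 100 uM). Controls: 0.3% DMSO (negative), isoniazid (positive). A595 read at 4, 8, 18, 24 h. Mean ± SEM of four experiments; Dunnett's test.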

[2] = Cytotoxicity against human SH-SY5Y at 50 uM after 2 days by CCK8 assay; format: cell-based; conditions: 48 h
In short: (§2)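 MDCK (5.0 x 10^3/well) and SH-SY5Y (1.5 x 10^4/well) in DMEM with 10% FBS, penicillin/streptomycin, 2 mM glutamine. Starved in 0.25% FBS (MDCK overnight, SH-SY5Y 2 days), then given compound at 50 uM in 0.25% FBS medium. Exposure: MDCK 1 day, SH-SY5Y 2 days. CCK-8 added, 3 h, WST-8 formazan A450. Isoniazid 50 uM control; mean ± SEM, n=4; Dunnett's test.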

MDCK = assay: Cytotoxicity against MDCK at 50 uM after 1 day by CCK8 assay; format: cell-based, Canis lupus familiaris; conditions: dog, 24 h; in short: as §2
Escherichia coli [3] = assay: Toxicity against Escherichia coli BL21 at 50 uM after 24 hrs
Escherichia coli [4] = assay: Toxicity against Escherichia coli JM 109 at 50 uM after 24 hrs; format: organism-based; conditions: in vivo
[5] = test system: Mycobacterium vanbaalenii; assay: Antimycobacterial activity against Mycobacterium vanbaalenii incubated up to 24 hrs; format: functional, Mycolicibacterium vanbaalenii
In short: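 M. vanbaalenii grown overnight or 2 days at 37 C, 300 rpm in 3.7% brain heart infusion broth, diluted, then incubated in medium with compound across a dose range. Growth read as A595 at 4, 8, 18 and 24 h; growth rate (%) taken from 24 h culture. IC50 from dose-response; mean ± SD, four independent experiments.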

[6] = test system: Mycobacterium vanbaalenii; assay: Growth inhibition of Mycobacterium vanbaalenii at 50 uM after 18 hrs; format: functional; conditions: Mycolicibacterium vanbaalenii; in short: as §1
[7] = test system: Mycolicibacterium smegmatis; assay: Growth inhibition of Mycobacterium smegmatis at 100 uM after 24 hrs; format: functional, organism-based; in short: as §1
[8] = target: T2, Enoyl-[acyl-carrier-protein] reductase [NADH] (Mycobacterium tuberculosis, UniProt P9WGR1); assay: Inhibition of Mycobacterium tuberculosis InhA
T2 sequence (P9WGR1 whole entry): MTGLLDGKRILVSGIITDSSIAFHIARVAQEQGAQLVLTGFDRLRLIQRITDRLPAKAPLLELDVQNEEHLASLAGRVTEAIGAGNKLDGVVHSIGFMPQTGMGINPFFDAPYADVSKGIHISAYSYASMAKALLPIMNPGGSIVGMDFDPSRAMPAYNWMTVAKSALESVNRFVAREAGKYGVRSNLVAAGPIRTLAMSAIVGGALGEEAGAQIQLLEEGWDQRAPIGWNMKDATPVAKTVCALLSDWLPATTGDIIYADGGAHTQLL

| Structure (SMILES) | growth inhibition (GI) [1] | IC50 [5] [µM] | growth inhibition (GI) [6] | growth inhibition (GI) [7] | other results |
| --- | --- | --- | --- | --- | --- |
| Cc1cn([C@H]2C[C@H](CN=[N+]=[N-])[C@@H](COP(=O)(O)O)O2)c(=O)[nH]c1=O |  |  |  |  | Ki (Thymidylate kinase): 10 µM |
| CCCc1cc(=O)oc2cc(OCC(=O)OCc3ccccc3)c(Cl)cc12 | inactive |  |  |  |  |
| Cc1ccc(Nc2nc(Nc3ccc(C)cc3)nc(Sc3nnc(C)s3)n2)cc1 | Active | 22 | Active | Active | Activity [2]: Toxic; Activity (MDCK): Toxic; Activity (Escherichia coli [3]): Non-toxic; Activity (Escherichia coli [4]): Non-toxic |
| O=C(Nc1ccc(OCc2ccccc2)cc1)C1CCN(C(=O)c2ccc([N+](=O)[O-])cc2)CC1 | inactive |  |  |  |  |
| CCOc1ccc(NC(=O)CSc2nc3ccc(NC(=O)c4ccccc4C)cc3s2)cc1 | inactive |  |  |  |  |
| O=C(Oc1cccc2cccnc12)c1ccc(S(=O)(=O)c2ccc(Cl)cc2)cc1 | Active | 20 | Active | Active | Activity [2]: Non-toxic; Activity (MDCK): Non-toxic; Activity (Escherichia coli [3]): Non-toxic; Activity (Escherichia coli [4]): Non-toxic |
| NNC(=O)c1ccncc1 [ISONIAZID] |  | 2.6 | Active | Active |  |
| CCc1cc(=O)oc2cc(OCC(=O)OCc3ccccc3)c(Cl)cc12 | Active |  | Active | inactive |  |
| CC(C)Oc1cccc(-c2cc(C(=O)NCCc3ccc(S(N)(=O)=O)cc3)c3ccccc3n2)c1 | Active | 15 | Active | Active | Activity [2]: Non-toxic; Activity (MDCK): Non-toxic; Activity (Escherichia coli [3]): Non-toxic; Activity (Escherichia coli [4]): Non-toxic |
| COc1ccc(-c2cc3ccccc3oc2=O)cc1NC(=O)COc1ccc(Cl)cc1C | inactive |  |  |  |  |
| CCCCc1cc(=O)oc2cc(OCC(=O)OCC)c(Cl)cc12 | inactive |  |  |  |  |
| COC(=O)COc1ccc(NC(=O)c2ccc(C(C)(C)C)cc2)cc1 | inactive |  |  |  |  |
| NC(=O)C1=CN([C@@H]2O[C@H](COP(=O)(O)OP(=O)(O)OC[C@H]3O[C@@H](n4cnc5c(N)ncnc54)[C@H](O)[C@@H]3O)[C@@H](O)[C@H]2O)C=C[C@H]1C(=O)c1ccncc1 |  |  |  |  | Ki [8]: 0.00075 µM |

— ChEMBL document CHEMBL2311442, “Identification of novel antimycobacterial chemical agents through the in silico multi-conformational structure-based drug screening of a large-scale chemical library” (Eur J Med Chem, 2013)
